Experiment [1] has as its target T1, Retinoic acid receptor RXR-alpha (Homo sapiens, UniProt P19793).
T1 sequence (P19793 whole entry): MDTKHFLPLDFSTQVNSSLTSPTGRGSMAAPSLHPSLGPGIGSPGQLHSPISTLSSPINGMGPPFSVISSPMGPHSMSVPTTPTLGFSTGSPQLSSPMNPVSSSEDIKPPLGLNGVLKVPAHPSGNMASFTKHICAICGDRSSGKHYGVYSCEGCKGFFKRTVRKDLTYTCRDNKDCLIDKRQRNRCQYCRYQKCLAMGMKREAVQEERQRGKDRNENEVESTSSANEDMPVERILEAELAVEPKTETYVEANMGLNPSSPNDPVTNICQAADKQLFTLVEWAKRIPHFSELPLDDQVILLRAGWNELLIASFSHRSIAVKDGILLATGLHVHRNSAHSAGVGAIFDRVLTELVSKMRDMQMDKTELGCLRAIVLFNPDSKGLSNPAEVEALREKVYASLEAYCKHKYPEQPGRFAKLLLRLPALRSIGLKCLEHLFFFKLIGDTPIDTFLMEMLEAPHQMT
Description: Binding affinity for human Retinoid X receptor RXR alpha. The essentials: (§1)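 Equilibrium fluorometric titration at 25 °C of recombinant E. coli-expressed apo-proteins (mCRABP-I, mCRABP-II, or hRXRα DEF ligand-binding domain). Ligands came from ethanol stocks, with concentrations set by UV/vis in hexane. Tryptophan fluorescence quenching was read and corrected for inner filter effects. A survey was run at 10^-6 M protein to check stoichiometry.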

For experiment [2], the target named is T2, Cellular retinoic acid-binding protein 2 (Mus musculus, UniProt P22935).
T2 sequence (P22935 whole entry): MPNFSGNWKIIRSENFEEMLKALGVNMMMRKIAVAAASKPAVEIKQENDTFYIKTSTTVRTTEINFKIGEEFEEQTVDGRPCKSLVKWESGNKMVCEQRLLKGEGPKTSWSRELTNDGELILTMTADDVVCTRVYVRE
Briefly: Binding affinity for mouse Cytoplasmic retinoic acid binding protein type 2. The essentials: as §1

For experiment [3], the target named is T3, Retinoic acid receptor beta (Mus musculus, UniProt P22605).
T3 sequence (P22605 whole entry): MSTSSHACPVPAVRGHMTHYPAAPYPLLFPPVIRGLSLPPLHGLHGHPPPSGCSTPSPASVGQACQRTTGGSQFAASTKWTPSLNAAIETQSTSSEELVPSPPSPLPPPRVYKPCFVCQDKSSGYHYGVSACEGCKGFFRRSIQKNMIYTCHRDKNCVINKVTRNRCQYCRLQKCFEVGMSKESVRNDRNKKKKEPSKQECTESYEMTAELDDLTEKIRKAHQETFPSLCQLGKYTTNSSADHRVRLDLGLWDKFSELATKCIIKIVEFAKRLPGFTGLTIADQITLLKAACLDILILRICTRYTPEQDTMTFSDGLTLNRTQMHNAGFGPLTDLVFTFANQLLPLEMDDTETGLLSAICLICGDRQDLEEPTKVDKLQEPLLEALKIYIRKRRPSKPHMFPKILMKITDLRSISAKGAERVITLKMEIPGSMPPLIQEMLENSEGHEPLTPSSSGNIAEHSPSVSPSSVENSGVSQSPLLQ
Briefly: Inhibition of murine Retinoic acid receptor RAR beta. The essentials: (§2)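 Nucleosol fractions from COS-1 cells transfected with mouse RARα, β or γ cDNA in pSG5 were incubated with 5 nM [3H]-(all-E)-RA at 4 °C for 4 h. Competitor in ethanol was added at nine concentrations (0–10 μM) in duplicate. Bound label was separated on PD-10 desalting columns and counted by scintillation. IC50 came from a fit of percent specific binding.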

For experiment [4], the target named is Cellular retinoic acid-binding protein 1 (Mus musculus, UniProt P62965). Description: Binding affinity for mouse Cytoplasmic retinoic acid binding protein type 1. The essentials:
as §1

Experiment [5] concerns the target T4, Retinoic acid receptor RXR-alpha (Mus musculus, UniProt P28700).
T4 sequence (P28700 whole entry): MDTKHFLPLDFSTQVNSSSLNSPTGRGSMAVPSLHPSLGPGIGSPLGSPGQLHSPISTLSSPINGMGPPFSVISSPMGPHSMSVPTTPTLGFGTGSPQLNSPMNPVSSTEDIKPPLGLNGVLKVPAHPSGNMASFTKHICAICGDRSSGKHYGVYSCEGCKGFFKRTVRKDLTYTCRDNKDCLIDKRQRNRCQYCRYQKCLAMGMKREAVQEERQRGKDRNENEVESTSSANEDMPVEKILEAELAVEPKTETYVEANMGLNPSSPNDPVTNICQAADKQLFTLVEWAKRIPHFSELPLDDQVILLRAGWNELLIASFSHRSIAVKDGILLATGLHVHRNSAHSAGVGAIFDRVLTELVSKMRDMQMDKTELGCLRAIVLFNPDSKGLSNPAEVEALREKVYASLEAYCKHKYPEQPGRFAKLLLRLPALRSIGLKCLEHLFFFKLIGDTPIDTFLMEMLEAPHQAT
Briefly: Inhibition of binding to murine Retinoid X receptor RXR alpha.

The target in experiment [6] is T5, Retinoic acid receptor gamma (Mus musculus, UniProt P18911).
T5 sequence (P18911 whole entry): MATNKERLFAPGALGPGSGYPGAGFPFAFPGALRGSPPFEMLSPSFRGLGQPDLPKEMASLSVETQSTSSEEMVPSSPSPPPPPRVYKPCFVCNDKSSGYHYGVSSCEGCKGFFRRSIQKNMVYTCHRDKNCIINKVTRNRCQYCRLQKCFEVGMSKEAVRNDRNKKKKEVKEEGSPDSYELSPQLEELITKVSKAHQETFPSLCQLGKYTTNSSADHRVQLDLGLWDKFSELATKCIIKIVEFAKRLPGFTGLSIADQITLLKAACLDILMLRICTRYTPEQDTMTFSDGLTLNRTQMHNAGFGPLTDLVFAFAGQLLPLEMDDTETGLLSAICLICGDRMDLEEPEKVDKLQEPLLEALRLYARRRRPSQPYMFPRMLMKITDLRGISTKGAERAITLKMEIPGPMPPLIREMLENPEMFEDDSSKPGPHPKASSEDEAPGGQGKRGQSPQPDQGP
Briefly: Inhibition of binding to murine Retinoic acid receptor RAR gamma. The essentials: as §2

This note sets out measurements from ChEMBL document CHEMBL1128411, “Conformationally defined 6-s-trans-retinoic acid analogs. 2. Selective agonists for nuclear receptor binding and transcriptional activity” (J Med Chem, 1995).

Chain of Cellular retinoic acid-binding protein 1 (P62965 whole entry): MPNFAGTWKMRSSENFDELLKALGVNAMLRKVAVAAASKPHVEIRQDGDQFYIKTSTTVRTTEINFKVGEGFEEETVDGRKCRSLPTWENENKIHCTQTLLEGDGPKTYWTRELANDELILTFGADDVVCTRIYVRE

What is called Kd is the equilibrium constant for the complex coming apart. A low value points to higher affinity. As usually defined, the IC50 is the midpoint of a concentration-inhibition curve. A high value points to a need for much substance. On to `CCC1=C(C(C)C)/C(=C/C(C)=C/C=C/C(C)=C/C(=O)O)CCC1`, for which the dissociation constant Kd in experiment [1] is more than 200 nM; in experiment [2], 1.4 nM; in experiment [4], 0.3 nM. In addition, the IC50 in experiment [3] was 6 nM; in experiment [5], more than 1000 nM; in experiment [6], 10 nM.
